Laboratory results: ChEMBL document CHEMBL1149147, “NR2B-selective N-methyl-D-aspartate antagonists: synthesis and evaluation of 5-substituted benzimidazoles” (J Med Chem, 2004)
pIC50, pKi: −log10 of the molar value.

The compounds below were run against Voltage-gated inwardly rectifying potassium channel KCNH2 (Homo sapiens, UniProt Q12809) (assay: In vitro inhibition of MK-499 binding to hERG in HEK293 cells). Conditions: read-out: IP.
Assay type: cell-based

Chain of Voltage-gated inwardly rectifying potassium channel KCNH2 (Q12809 whole entry): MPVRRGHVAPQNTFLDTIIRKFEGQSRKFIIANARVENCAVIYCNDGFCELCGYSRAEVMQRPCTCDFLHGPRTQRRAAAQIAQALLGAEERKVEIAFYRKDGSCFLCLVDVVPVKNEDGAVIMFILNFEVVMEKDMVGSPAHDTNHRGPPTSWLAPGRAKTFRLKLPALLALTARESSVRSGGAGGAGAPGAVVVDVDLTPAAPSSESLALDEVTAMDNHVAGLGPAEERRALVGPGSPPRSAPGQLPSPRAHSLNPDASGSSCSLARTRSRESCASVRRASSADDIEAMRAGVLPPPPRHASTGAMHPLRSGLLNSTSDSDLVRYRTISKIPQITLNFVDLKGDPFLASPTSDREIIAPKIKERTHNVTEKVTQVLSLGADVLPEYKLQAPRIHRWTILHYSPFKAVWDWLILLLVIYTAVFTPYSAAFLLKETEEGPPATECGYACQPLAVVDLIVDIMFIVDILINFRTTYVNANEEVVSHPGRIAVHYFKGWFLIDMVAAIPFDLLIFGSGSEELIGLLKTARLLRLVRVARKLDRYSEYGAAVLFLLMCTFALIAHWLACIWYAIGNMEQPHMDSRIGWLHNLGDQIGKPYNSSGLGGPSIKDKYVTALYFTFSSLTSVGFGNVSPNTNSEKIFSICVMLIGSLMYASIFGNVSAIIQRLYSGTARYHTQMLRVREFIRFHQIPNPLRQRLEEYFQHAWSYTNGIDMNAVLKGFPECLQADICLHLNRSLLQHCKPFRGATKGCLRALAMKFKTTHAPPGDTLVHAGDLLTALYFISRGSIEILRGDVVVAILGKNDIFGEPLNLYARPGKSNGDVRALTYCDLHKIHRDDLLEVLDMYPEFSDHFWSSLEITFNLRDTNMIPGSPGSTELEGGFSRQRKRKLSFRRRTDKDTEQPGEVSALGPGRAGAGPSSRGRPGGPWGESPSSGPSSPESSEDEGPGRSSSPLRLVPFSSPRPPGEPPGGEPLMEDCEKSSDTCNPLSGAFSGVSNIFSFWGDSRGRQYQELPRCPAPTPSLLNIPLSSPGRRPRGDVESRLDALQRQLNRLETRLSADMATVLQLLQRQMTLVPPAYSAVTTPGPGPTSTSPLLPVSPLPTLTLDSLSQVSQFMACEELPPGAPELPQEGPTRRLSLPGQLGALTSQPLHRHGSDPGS

| SMILES | pIC50 |
| --- | --- |
| Oc1ccc2[nH]c(CN3CCC(Cc4cccc(F)c4)CC3)nc2c1 | 5.68 |
| c1ccc(CC2CCN(Cc3nc4ccccc4[nH]3)CC2)cc1 | 5.85 |
| Cc1ccc(CC2CCN(Cc3nc4cc(O)ccc4[nH]3)CC2)cc1 | 6.41 |
| CS(=O)(=O)Nc1ccc2nc(CN3CCC(Cc4ccccc4)CC3)[nH]c2c1 | 6.47 |
| CN(c1ccc2[nH]c(Cc3ccc(Oc4ccccc4)cc3)nc2c1)S(C)(=O)=O | 6.19 |
| O=[N+]([O-])c1ccc2[nH]c(Cc3ccc(Oc4ccccc4)cc3)nc2c1 | 6.11 |
| Oc1ccc2[nH]c(Cc3ccc(Oc4ccccc4)cc3)nc2c1 | 6.14 |
| N#Cc1ccc2[nH]c(Cc3ccc(Oc4ccccc4)cc3)nc2c1 | 5.96 |
| Oc1cccc2[nH]c(Cc3ccc(Oc4ccccc4)cc3)nc12 | 6.07 |
| CCCS(=O)(=O)Nc1ccc2[nH]c(Cc3ccc(Oc4ccccc4)cc3)nc2c1 | 6.40 |
| Oc1ccc2[nH]c(CN3CCC(Cc4ccc(F)cc4)CC3)nc2c1 | 6.30 |

Each compound was assayed against T1, Adrenergic receptor alpha-1 (Rattus norvegicus, UniProt P15823+P23944+P43140) (assay: In vitro inhibitory activity against alpha-1 adrenergic receptor binding to rat brain membranes). Conditions: not given.
T1 sequence (P15823 whole entry): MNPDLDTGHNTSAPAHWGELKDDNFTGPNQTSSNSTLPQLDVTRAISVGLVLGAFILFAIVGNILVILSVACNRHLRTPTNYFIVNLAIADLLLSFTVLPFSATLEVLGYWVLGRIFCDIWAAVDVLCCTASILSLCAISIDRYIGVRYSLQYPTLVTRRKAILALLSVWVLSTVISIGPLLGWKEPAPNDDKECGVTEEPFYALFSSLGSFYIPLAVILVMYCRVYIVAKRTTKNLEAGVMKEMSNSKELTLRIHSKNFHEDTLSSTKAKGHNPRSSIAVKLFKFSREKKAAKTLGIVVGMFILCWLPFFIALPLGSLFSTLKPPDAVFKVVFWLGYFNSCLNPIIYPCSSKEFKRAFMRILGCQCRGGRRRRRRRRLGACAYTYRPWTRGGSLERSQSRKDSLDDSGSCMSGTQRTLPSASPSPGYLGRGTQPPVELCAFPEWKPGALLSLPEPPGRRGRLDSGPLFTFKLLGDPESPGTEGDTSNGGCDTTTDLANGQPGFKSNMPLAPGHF
T1 sequence (P23944 whole entry): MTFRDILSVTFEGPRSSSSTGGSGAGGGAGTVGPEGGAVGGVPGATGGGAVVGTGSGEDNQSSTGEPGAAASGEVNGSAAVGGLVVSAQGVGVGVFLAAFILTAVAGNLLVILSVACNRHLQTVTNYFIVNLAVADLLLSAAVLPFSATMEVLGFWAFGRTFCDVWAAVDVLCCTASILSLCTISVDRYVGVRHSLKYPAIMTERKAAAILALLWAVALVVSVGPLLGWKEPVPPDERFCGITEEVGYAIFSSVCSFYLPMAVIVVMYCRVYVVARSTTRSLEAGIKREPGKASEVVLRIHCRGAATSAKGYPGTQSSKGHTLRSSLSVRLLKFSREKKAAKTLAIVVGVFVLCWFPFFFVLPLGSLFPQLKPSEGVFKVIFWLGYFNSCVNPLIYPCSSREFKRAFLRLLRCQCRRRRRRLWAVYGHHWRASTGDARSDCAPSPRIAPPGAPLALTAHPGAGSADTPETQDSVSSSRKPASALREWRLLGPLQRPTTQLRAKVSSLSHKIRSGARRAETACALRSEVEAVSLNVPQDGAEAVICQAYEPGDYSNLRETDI
T1 sequence (P43140 whole entry): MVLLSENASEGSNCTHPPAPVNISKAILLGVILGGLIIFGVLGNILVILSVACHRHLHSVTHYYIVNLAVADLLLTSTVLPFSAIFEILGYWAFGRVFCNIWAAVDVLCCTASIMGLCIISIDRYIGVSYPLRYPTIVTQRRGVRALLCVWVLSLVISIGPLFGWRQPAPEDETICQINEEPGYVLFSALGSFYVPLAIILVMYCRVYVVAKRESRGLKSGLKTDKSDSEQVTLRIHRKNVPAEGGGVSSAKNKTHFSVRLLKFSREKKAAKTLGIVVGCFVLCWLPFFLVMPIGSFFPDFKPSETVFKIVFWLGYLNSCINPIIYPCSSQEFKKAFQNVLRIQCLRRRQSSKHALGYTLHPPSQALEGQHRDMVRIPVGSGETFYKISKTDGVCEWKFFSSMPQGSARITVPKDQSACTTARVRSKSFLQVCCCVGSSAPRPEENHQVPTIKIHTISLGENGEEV
Set-up: species or system Membrane
Method in brief: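 Competition binding to α1-adrenergic receptors on membranes prepared from rat brain, using the prazosin binding assay. IC50 is the geometric mean of at least 4 determinations.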

| SMILES | IC50 |
| --- | --- |
| Oc1ccc2[nH]c(CN3CCC(Cc4cccc(F)c4)CC3)nc2c1 | 0.52 µM |
| c1ccc(CC2CCN(Cc3nc4ccccc4[nH]3)CC2)cc1 | 2.8 µM |
| Cc1ccc(CC2CCN(Cc3nc4cc(O)ccc4[nH]3)CC2)cc1 | 0.83 µM |
| CS(=O)(=O)Nc1ccc2nc(CN3CCC(Cc4ccccc4)CC3)[nH]c2c1 | 1.5 µM |
| CN(c1ccc2[nH]c(Cc3ccc(Oc4ccccc4)cc3)nc2c1)S(C)(=O)=O | 2 µM |
| O=[N+]([O-])c1ccc2[nH]c(Cc3ccc(Oc4ccccc4)cc3)nc2c1 | 1.2 µM |
| Oc1ccc2[nH]c(Cc3ccc(Oc4ccccc4)cc3)nc2c1 | 0.2 µM |
| N#Cc1ccc2[nH]c(Cc3ccc(Oc4ccccc4)cc3)nc2c1 | 3.4 µM |
| Oc1cccc2[nH]c(Cc3ccc(Oc4ccccc4)cc3)nc12 | 5.5 µM |
| CCCS(=O)(=O)Nc1ccc2[nH]c(Cc3ccc(Oc4ccccc4)cc3)nc2c1 | 4.8 µM |
| Oc1ccc2[nH]c(CN3CCC(Cc4ccc(F)cc4)CC3)nc2c1 | 0.62 µM |

Each compound was assayed against T2, Glutamate NMDA receptor; GRIN1/GRIN2B (Homo sapiens, UniProt Q05586+Q13224) (assay: In vitro inhibition of Glu/Gly stimulated [Ca2+] influx in LtK-cells expressing the hNR1a/NR2B receptor). Conditions: not given.
Assay type: functional
Method in brief: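 Fluorescence readout of Ca2+ flux stimulated by glutamate/glycine in Ltk- cells stably expressing human NR1a/NR2B, measured as inhibition. IC50 is the geometric mean of at least n = 4, with 2×SEGM given.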

T2 sequence (Q13224 whole entry, other chains not shown): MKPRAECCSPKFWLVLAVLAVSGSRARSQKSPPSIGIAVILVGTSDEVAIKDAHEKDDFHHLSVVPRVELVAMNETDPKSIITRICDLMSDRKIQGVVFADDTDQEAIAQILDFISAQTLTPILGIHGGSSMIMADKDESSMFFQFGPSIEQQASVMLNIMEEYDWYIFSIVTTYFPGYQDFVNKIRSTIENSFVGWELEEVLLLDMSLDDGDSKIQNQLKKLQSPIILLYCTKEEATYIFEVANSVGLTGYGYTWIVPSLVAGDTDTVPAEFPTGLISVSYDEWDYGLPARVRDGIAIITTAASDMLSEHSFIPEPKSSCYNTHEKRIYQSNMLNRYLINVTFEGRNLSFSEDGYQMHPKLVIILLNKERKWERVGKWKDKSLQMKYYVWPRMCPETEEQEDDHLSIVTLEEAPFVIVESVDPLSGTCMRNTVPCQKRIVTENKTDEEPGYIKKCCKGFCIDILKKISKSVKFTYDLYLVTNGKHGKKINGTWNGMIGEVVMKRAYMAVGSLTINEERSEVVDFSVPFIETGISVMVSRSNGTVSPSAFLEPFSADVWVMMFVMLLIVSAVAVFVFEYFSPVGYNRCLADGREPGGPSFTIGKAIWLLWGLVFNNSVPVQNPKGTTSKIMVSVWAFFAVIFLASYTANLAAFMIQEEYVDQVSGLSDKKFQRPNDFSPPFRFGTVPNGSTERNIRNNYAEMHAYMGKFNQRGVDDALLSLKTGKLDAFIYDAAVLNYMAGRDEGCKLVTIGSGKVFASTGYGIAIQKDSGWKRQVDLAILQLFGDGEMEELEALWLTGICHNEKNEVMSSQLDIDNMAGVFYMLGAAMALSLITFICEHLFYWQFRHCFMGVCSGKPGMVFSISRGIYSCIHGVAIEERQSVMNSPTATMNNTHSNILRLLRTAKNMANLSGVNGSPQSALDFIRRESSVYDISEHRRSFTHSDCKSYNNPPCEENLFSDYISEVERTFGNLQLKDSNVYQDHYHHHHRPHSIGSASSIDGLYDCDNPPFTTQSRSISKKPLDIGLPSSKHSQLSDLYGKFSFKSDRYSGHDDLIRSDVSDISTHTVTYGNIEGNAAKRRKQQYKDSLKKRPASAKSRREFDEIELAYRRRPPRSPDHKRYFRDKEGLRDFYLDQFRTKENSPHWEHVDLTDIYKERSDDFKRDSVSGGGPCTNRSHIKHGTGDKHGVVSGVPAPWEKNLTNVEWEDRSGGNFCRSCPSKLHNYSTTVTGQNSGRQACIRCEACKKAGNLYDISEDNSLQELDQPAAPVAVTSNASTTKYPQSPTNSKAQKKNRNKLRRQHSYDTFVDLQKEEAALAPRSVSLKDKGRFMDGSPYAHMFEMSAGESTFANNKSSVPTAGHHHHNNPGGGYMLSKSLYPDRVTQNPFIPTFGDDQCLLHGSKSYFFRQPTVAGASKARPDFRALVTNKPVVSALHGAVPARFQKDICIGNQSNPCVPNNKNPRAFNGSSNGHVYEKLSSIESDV

| SMILES | pIC50 |
| --- | --- |
| Oc1ccc2[nH]c(CN3CCC(Cc4cccc(F)c4)CC3)nc2c1 | 7.36 |
| c1ccc(CC2CCN(Cc3nc4ccccc4[nH]3)CC2)cc1 | 6.15 |
| Cc1ccc(CC2CCN(Cc3nc4cc(O)ccc4[nH]3)CC2)cc1 | 8.24 |
| CS(=O)(=O)Nc1ccc2nc(CN3CCC(Cc4ccccc4)CC3)[nH]c2c1 | 8.72 |
| CN(c1ccc2[nH]c(Cc3ccc(Oc4ccccc4)cc3)nc2c1)S(C)(=O)=O | 7.60 |
| O=[N+]([O-])c1ccc2[nH]c(Cc3ccc(Oc4ccccc4)cc3)nc2c1 | 5.18 |
| Oc1ccc2[nH]c(Cc3ccc(Oc4ccccc4)cc3)nc2c1 | 8.04 |
| N#Cc1ccc2[nH]c(Cc3ccc(Oc4ccccc4)cc3)nc2c1 | 6.10 |
| Oc1cccc2[nH]c(Cc3ccc(Oc4ccccc4)cc3)nc12 | 6.82 |
| CCCS(=O)(=O)Nc1ccc2[nH]c(Cc3ccc(Oc4ccccc4)cc3)nc2c1 | 7.72 |
| Oc1ccc2[nH]c(CN3CCC(Cc4ccc(F)cc4)CC3)nc2c1 | 7.92 |

These compounds were tested against T2, Glutamate NMDA receptor; GRIN1/GRIN2B (assay: Compound was evaluated for in vitro inhibition of [3H][(E)-N-(2-methoxybenzyl)cinnamamidine binding to human NR1a/NR2B receptors expressed in LtK-cells). Conditions: not given.
Assay type: cell-based

| SMILES | pKi |
| --- | --- |
| Oc1ccc2[nH]c(CN3CCC(Cc4cccc(F)c4)CC3)nc2c1 | 8.38 |
| c1ccc(CC2CCN(Cc3nc4ccccc4[nH]3)CC2)cc1 | 6.38 |
| Cc1ccc(CC2CCN(Cc3nc4cc(O)ccc4[nH]3)CC2)cc1 | 9.40 |
| CS(=O)(=O)Nc1ccc2nc(CN3CCC(Cc4ccccc4)CC3)[nH]c2c1 | 9.00 |
| CN(c1ccc2[nH]c(Cc3ccc(Oc4ccccc4)cc3)nc2c1)S(C)(=O)=O | 6.33 |
| Oc1ccc2[nH]c(Cc3ccc(Oc4ccccc4)cc3)nc2c1 | 8.49 |
| N#Cc1ccc2[nH]c(Cc3ccc(Oc4ccccc4)cc3)nc2c1 | 6.10 |
| Oc1cccc2[nH]c(Cc3ccc(Oc4ccccc4)cc3)nc12 | 6.85 |
| CCCS(=O)(=O)Nc1ccc2[nH]c(Cc3ccc(Oc4ccccc4)cc3)nc2c1 | 7.68 |
| Oc1ccc2[nH]c(CN3CCC(Cc4ccc(F)cc4)CC3)nc2c1 | 8.96 |
